Data: ChEMBL document CHEMBL1140733, “Comprehensive study of sansalvamide A derivatives and their structure-activity relationships against drug-resistant colon cancer cell lines” (J Med Chem, 2008)
Square brackets hold non-standard residues; d marks the D form. Peptide text beside a SMILES is read from it. * marks the point of attachment. Cbz = O=C(OCc1ccccc1)*

Tests used:
HCT-116 [1] = assay: Cytotoxicity against multidrug-resistant human HCT116 cells at 1 uM by thymidine incorporation assay; format: functional
Outline: (§1)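 HCT-116 cells were grown in IMDM and HCT-15 in RPMI 1640, each with L-glutamine, 10% FBS and penicillin-streptomycin, at 3000 cells/well. Compound was applied at 1 µM in 1% DMSO for 72 h total, with 3H-thymidine added for the final 16 h. Percent growth inhibition versus DMSO controls was scintillation-counted, averaging three wells in each of three assays.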

HCT-15 [2] = assay: Cytotoxicity against multidrug-resistant human HCT15 cells at 1 uM by thymidine incorporation assay; format: functional; outline: as §1
HCT-116 [3] = assay: Cytotoxicity against multidrug-resistant human HCT116 cells by thymidine incorporation assay; format: functional, cell-based
Outline: (§2)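 Cells (3000/well) were plated in IMDM (HCT-116), RPMI 1640 (HCT-15) or MEM (WS-1), each with L-glutamine, 10% FBS and 0.1% penicillin-streptomycin. Compounds in DMSO (1% in all wells) were added after about 6 h and left for 72 h, with 3H-thymidine pulsed for the last 16 h. Uptake was scintillation-counted against DMSO controls. IC50 came from four-concentration curves, three experiments in quadruplicate.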

HCT-15 [4] = assay: Cytotoxicity against multidrug-resistant human HCT15 cells by thymidine incorporation assay; format: functional, cell-based; outline: as §2

## CC(C)[C@@H]1NC(=O)[C@H](Cc2ccccc2)NC(=O)[C@H](C(C)C)NC(=O)[C@@H](CO)NC(=O)[C@H](C(C)C)NC1=O (HELM PEPTIDE1{F.V.V.[dS].V}$PEPTIDE1,PEPTIDE1,1:R1-5:R2$$$V2.0)
HCT-116 [1]
  inhibition at 1 µM: 18%
HCT-15 [2]
  inhibition at 1 µM: 13%

## CC(C)C[C@@H]1C(=O)N[C@H](CC(C)C)C(=O)N(C)[C@H](C(C)C)C(=O)N[C@H](CC(C)C)C(=O)N[C@H](Cc2ccccc2)C(=O)N1C (HELM PEPTIDE1{[dF].[CC(C)C[C@H](C(=O)[*:2])N(C)[*:1]].[dL].[CC(C)[C@H](C(=O)[*:2])N(C)[*:1]].[dL]}$PEPTIDE1,PEPTIDE1,1:R1-5:R2$$$V2.0)
HCT-116 [1]
  inhibition at 1 µM: 43%
HCT-15 [2]
  inhibition at 1 µM: 48%

## CC(C)C[C@@H]1NC(=O)[C@H](CC(C)C)NC(=O)[C@@H](Cc2ccccc2)NC(=O)[C@@H](CC(C)C)NC(=O)[C@@H](C(C)C)NC1=O (HELM PEPTIDE1{L.L.[dV].[dL].[dF]}$PEPTIDE1,PEPTIDE1,1:R1-5:R2$$$V2.0)
HCT-116 [1]
  inhibition at 1 µM: 44%
HCT-15 [2]
  inhibition at 1 µM: 35%

## CC(C)C[C@@H]1NC(=O)[C@H](Cc2ccccc2)NC(=O)[C@H](CC(C)C)NC(=O)[C@@H](C(C)C)N(C)C(=O)[C@H](CC(C)C)NC1=O (HELM PEPTIDE1{F.L.L.[CC(C)[C@H](C(=O)[*:2])N(C)[*:1]].L}$PEPTIDE1,PEPTIDE1,1:R1-5:R2$$$V2.0)
HCT-116 [1]
  inhibition at 1 µM: 19%
HCT-15 [2]
  inhibition at 1 µM: 21%

## CC(C)C[C@@H]1NC(=O)[C@H](Cc2ccccc2)NC(=O)[C@@H](CC(C)C)N(C)C(=O)[C@@H](C(C)C)N(C)C(=O)[C@H](CC(C)C)NC1=O (HELM PEPTIDE1{F.L.L.[CC(C)[C@H](C(=O)[*:2])N(C)[*:1]].[CC(C)C[C@H](C(=O)[*:2])N(C)[*:1]]}$PEPTIDE1,PEPTIDE1,1:R1-5:R2$$$V2.0)
HCT-116 [1]
  inhibition at 1 µM: 30%
HCT-15 [2]
  inhibition at 1 µM: 7%

## CC(C)C[C@@H]1NC(=O)[C@H](Cc2ccccc2)NC(=O)[C@H](CC(C)C)NC(=O)[C@H](C(C)C)NC(=O)[C@H](CCCCNC(=O)OCc2ccccc2)NC1=O (cyclo(FLK(Cbz)VL))
HCT-116 [1]
  inhibition at 1 µM: 46%
HCT-15 [2]
  inhibition at 1 µM: 41%

## CC(C)C[C@@H]1NC(=O)[C@@H](C(C)C)NC(=O)[C@H](CC(C)C)NC(=O)[C@H](CC(C)C)N(C)C(=O)[C@H](Cc2ccccc2)NC1=O (HELM PEPTIDE1{F.[meL].L.[dV].L}$PEPTIDE1,PEPTIDE1,1:R1-5:R2$$$V2.0)
HCT-116 [1]
  inhibition at 1 µM: 38%
HCT-15 [2]
  inhibition at 1 µM: 19%

## CC(C)C[C@@H]1NC(=O)[C@H](Cc2ccccc2)NC(=O)[C@H](CC(C)C)NC(=O)[C@@H](C(C)C)NC(=O)[C@H](CCCCNC(=O)OCc2ccccc2)NC1=O (cyclo(FLK(Cbz)[dV]L))
HCT-116 [1]
  inhibition at 1 µM: 16%
HCT-15 [2]
  inhibition at 1 µM: 3%

## CC(C)C[C@@H]1NC(=O)[C@@H](Cc2ccccc2)NC(=O)[C@@H](CC(C)C)NC(=O)[C@@H](C(C)C)NC(=O)[C@H](CCCCNC(=O)OCc2ccccc2)NC1=O (cyclo(K(Cbz)[dV][dL][dF]L))
HCT-116 [1]
  inhibition at 1 µM: 22%
HCT-15 [2]
  inhibition at 1 µM: 13%

## CC(C)C[C@@H]1NC(=O)[C@H](Cc2ccccc2)NC(=O)[C@@H](CC(C)C)NC(=O)[C@@H](C(C)C)NC(=O)[C@H](CC(C)C)NC1=O (HELM PEPTIDE1{F.L.L.[dV].[dL]}$PEPTIDE1,PEPTIDE1,1:R1-5:R2$$$V2.0)
HCT-116 [1]
  inhibition at 1 µM: 34%
HCT-15 [2]
  inhibition at 1 µM: 17%

## CC(C)[C@@H]1NC(=O)[C@H](Cc2ccccc2)NC(=O)[C@H](C(C)C)NC(=O)[C@@H](C(C)C)NC(=O)[C@H](C(C)C)NC1=O (HELM PEPTIDE1{F.V.V.[dV].V}$PEPTIDE1,PEPTIDE1,1:R1-5:R2$$$V2.0)
HCT-116 [1]
  inhibition at 1 µM: 19%
HCT-15 [2]
  inhibition at 1 µM: 1%

## CC(C)C[C@@H]1NC(=O)[C@H](CC(C)C)N(C)C(=O)[C@H](Cc2ccccc2)NC(=O)[C@H](CC(C)C)N(C)C(=O)[C@H](C(C)C)NC1=O (HELM PEPTIDE1{F.[meL].L.V.[meL]}$PEPTIDE1,PEPTIDE1,1:R1-5:R2$$$V2.0)
HCT-116 [1]
  inhibition at 1 µM: 20%
HCT-15 [2]
  inhibition at 1 µM: 0%

## CC(C)C[C@@H]1NC(=O)[C@@H](C(C)C)N(C)C(=O)[C@H](CC(C)C)NC(=O)[C@@H](CC(C)C)NC(=O)[C@H](Cc2ccccc2)NC1=O (HELM PEPTIDE1{F.[dL].L.[CC(C)[C@H](C(=O)[*:2])N(C)[*:1]].L}$PEPTIDE1,PEPTIDE1,1:R1-5:R2$$$V2.0)
HCT-116 [1]
  inhibition at 1 µM: 38%
HCT-15 [2]
  inhibition at 1 µM: 14%

## CC(C)C[C@@H]1NC(=O)[C@H](CC(C)C)NC(=O)[C@@H](Cc2ccccc2)NC(=O)[C@H](CC(C)C)NC(=O)[C@H](C(C)C)NC1=O (HELM PEPTIDE1{L.L.V.L.[dF]}$PEPTIDE1,PEPTIDE1,1:R1-5:R2$$$V2.0)
HCT-116 [3]
  IC50: > 50 µM
HCT-15 [4]
  IC50: > 50 µM
HCT-116 [1]
  inhibition at 1 µM: 30%
HCT-15 [2]
  inhibition at 1 µM: 26%

## CC[C@H]1NC(=O)[C@H](C(C)C)NC(=O)[C@H](C(C)C)NC(=O)[C@H](Cc2ccccc2)NC(=O)[C@H](C(C)C)NC1=O (HELM PEPTIDE1{F.V.V.[CC[C@@H](N[*:1])C(=O)[*:2]].V}$PEPTIDE1,PEPTIDE1,1:R1-5:R2$$$V2.0)
HCT-116 [1]
  inhibition at 1 µM: 16%
HCT-15 [2]
  inhibition at 1 µM: 2%
